One data set deals with Dengue virus. Description: Inhibition of Dengue virus NS2B-NS3 serine protease expressed in Escherichia coli BL 21 (DE3) at 50 uM preincubated for 15 mins before substrate addition measured after 15 mins by fluorimetric analysis. The essentials:
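Recombinant NS2B hydrophilic cofactor linked through a glycine linker to NS3pro, His-purified on Ni2+ resin. Enzyme preincubated 15 min with inhibitor at 50 μM. Internally quenched substrate added to 50 μM final. Fluorescence read at ex 320/em 405 nm for 15 min, with initial slope per second as activity. Triplicate runs averaged.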

Data set [1] concerns the target Prothrombin (Homo sapiens) (UniProt P00734). Description: Inhibition of thrombin at 25 uM preincubated for 15 mins before Boc-Val-Pro-Arg-AMC substrate addition measured after 10 mins by microtiter fluorescence plate reader analysis.
Data set [2] deals with Genome polyprotein (West Nile virus) (UniProt P06935). Description: Inhibition of West Nile virus NS2B-NS3 serine protease at 50 uM preincubated for 15 mins before substrate addition measured after 15 mins by fluorimetric analysis. The gist of the method:
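WNV NS2B-NS3 protease at 150 nM final, preincubated 15 min with inhibitor at 50 μM. Abz-GLKRGG-3-(NO2)Y internally quenched substrate added to 50 μM final. Continuous fluorescence read for 15 min, with initial slope per second as activity.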

Data set [3] concerns dengue virus type 2. In words: Antiviral activity against Dengue virus 2 infected in human Huh-7 cells assessed as reduction of viral titers at non-cytotoxic concentration after 24 hrs by reporter gene assay relative to control. The data set is classed as functional. The essentials: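 Huh-7 cells were infected with wild-type DenV-2 at an MOI of 1 TCID50 per cell. Compounds were added to the supernatants 4 h post-infection, with 1% final DMSO as the diluent control. Infectious titers were determined 24 h post-infection by limiting-dilution assay, with three independent experiments. Cytotoxicity was measured in Huh-7-Fluc cells after 48 h at 37 °C by luciferase read-out and visual inspection.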

Data set [4] concerns dengue virus type 2. In words: Antiviral activity against Dengue virus 2 infected in human Huh-7 cells assessed as inhibition of viral replication at 1 to 25 uM treated 4 hrs after infection measured after 24 hrs by reporter gene assay. The data set is classed as functional, organism-based.
A further data set relates to Huh-7. Description: Cytotoxicity against human HuH7 cells assessed as reduction of cell viability at up to 100 uM after 48 hrs by luciferase assay. Format: cell-based. The conditions noted are these: huh-7, 48 h. The gist of the method:
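Huh-7-Fluc cells exposed to compounds up to 100 μM for 48 h at 37 °C, 5% CO2. Cells then lysed and luciferase activity read as a surrogate of viability, alongside visual inspection of cells.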

Each structure is given as a SMILES string. Active and inactive are the calls of the source. The rule behind the calls is not given here.

Genome polyprotein (West Nile virus), sequence (P06935 whole entry): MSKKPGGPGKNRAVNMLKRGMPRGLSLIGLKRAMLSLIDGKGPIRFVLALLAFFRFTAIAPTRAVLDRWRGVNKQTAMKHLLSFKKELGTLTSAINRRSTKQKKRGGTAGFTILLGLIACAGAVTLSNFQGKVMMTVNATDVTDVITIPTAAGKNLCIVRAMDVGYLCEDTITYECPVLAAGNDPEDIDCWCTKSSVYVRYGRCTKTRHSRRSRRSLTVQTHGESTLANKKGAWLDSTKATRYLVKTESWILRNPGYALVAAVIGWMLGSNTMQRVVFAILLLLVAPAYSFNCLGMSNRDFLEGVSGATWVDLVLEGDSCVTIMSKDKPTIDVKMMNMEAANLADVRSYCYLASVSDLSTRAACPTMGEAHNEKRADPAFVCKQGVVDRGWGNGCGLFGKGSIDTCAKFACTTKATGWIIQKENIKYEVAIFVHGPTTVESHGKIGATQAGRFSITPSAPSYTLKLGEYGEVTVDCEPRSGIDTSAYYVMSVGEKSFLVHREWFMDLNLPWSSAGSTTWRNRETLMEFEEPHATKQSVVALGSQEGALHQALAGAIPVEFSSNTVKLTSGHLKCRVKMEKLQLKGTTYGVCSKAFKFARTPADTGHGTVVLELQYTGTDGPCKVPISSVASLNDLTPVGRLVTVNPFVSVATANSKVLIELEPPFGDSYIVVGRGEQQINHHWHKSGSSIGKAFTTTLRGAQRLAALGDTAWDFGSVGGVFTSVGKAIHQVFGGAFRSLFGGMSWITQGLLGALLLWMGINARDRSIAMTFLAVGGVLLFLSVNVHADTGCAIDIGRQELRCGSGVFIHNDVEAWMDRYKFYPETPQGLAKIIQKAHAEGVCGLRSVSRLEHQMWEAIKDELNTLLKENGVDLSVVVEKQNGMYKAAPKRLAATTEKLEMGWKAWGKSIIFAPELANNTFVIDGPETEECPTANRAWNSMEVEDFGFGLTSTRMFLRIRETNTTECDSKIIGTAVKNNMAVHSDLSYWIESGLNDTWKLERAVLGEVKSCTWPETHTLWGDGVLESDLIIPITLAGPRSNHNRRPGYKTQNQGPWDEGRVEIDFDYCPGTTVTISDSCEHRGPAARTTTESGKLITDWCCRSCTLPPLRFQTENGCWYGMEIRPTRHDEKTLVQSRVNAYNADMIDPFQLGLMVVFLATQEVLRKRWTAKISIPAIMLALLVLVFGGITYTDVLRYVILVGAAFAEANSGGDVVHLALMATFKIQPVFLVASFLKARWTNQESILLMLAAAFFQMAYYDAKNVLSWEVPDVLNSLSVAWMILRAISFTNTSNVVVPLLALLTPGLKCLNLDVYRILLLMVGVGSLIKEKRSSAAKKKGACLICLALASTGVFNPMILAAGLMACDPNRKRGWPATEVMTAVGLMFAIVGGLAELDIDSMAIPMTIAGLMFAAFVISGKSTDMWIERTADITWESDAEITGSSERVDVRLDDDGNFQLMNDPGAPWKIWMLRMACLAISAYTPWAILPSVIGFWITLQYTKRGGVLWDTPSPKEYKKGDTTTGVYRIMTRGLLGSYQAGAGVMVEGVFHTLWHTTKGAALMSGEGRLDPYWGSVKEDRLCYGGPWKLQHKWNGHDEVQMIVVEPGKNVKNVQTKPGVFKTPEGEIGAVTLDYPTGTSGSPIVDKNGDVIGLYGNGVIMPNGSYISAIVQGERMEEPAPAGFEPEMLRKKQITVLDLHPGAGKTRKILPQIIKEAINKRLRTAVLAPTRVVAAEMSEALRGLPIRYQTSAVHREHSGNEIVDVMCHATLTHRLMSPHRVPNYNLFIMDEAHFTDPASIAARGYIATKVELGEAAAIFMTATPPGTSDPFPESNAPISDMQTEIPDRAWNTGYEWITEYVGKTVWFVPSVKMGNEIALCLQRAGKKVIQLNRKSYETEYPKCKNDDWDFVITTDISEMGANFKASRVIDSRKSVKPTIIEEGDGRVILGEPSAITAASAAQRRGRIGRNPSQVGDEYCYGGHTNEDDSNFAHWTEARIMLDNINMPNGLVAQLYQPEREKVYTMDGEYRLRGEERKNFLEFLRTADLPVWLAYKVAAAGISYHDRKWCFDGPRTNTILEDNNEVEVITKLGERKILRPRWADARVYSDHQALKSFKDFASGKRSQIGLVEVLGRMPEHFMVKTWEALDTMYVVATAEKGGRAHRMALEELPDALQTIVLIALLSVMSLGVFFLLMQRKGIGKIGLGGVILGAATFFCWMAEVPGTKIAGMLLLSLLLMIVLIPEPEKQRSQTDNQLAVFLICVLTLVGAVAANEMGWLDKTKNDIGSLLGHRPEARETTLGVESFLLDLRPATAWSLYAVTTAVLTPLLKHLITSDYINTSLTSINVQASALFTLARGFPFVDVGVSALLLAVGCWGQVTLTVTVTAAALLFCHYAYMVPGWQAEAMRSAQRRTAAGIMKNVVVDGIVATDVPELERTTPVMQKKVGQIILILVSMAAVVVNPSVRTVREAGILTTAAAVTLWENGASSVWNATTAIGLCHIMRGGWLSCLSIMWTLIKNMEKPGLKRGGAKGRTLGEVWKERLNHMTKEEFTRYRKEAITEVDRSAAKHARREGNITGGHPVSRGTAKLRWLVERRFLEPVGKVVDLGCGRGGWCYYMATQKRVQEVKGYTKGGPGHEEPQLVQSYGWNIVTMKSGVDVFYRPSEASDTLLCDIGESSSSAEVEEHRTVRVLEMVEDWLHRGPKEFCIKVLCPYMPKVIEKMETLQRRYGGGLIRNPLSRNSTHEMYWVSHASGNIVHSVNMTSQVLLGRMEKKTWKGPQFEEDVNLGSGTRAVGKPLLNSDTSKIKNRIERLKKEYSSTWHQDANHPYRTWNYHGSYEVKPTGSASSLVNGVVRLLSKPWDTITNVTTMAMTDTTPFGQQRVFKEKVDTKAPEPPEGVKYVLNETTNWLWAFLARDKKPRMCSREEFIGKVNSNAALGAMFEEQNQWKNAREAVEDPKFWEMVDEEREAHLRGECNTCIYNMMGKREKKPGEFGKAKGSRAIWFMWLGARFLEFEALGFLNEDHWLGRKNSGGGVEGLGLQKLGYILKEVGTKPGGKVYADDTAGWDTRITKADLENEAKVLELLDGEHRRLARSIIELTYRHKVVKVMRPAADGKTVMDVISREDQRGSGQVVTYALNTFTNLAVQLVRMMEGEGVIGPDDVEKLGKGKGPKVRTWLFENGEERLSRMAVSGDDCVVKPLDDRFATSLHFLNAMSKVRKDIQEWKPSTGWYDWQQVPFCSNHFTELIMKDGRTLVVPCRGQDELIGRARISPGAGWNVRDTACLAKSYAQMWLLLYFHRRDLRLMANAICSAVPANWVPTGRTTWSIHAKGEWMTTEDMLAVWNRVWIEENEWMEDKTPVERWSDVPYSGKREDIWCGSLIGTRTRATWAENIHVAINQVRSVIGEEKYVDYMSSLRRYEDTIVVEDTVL

In the case of `CC(C)(C)NC(=O)C(O)/C=C/c1ccccc1` (stereo unspecified), the inhibition in the data set on Dengue virus is 8.2%.

`CC(C)(C)NC(=O)C(=O)/C=C/c1ccc2ccccc2c1`: the inhibition in the data set on Dengue virus came to 8.9%.

On to `CC(C)(C)NC(=O)C(=O)/C=C/c1ccncc1`, for which the inhibition with Dengue virus came out at 18.4%.

In turn, `O=C(/C=C/c1ccccc1)C(=O)N1CCOCC1` yielded an inhibition with Dengue virus of 30.8%.

In the data set with Dengue virus, `CC(=O)n1cc(/C=C/C(=O)C(=O)NC(C)(C)C)c2ccccc21` displayed an inhibition of 29.8%.

In the data set on Dengue virus, `CC(C)(C)NC(=O)C(=O)/C=C/c1ccccc1[N+](=O)[O-]` came in with an inhibition of 12.9%.

In the data set with Dengue virus, `O=C(/C=C/c1ccccc1)C(=O)NCC1CCCO1` (stereo unspecified) returned an inhibition of 28.9%.

Consider `CC(C)(C)NC(=O)C(=O)/C=C/c1ccc(O)cc1`, for which the results for the inhibition (in data set [1]; in data set [2]; in the data set with Dengue virus) were 17.3%, 31.4% and 37.6%, respectively.

As for `CC(C)(C)NC(=O)C(=O)/C=C/c1cccc([N+](=O)[O-])c1`, in the data set on Dengue virus, the inhibition was 9.6%.

In the case of `CN(C)c1ccc(/C=C/C(=O)C(=O)NC(C)(C)C)cc1`, the inhibition in data set [1] was determined as 28.9%; in data set [2], 33.9%; in the data set on Dengue virus it was 13.8%.

`CC(C)(C)NC(=O)C(=O)/C=C/c1c[nH]c2ccccc12`: the “fold change (FC)” value in the data set with dengue virus type 2 [3] came to 1000. Moreover, in the data set on dengue virus type 2 [4], the result was Active. Moreover, the inhibition in data set [1] was found to be 16.9%; in data set [2], 40.6%; with Dengue virus it was 39.1%. In the data set with Huh-7, the Activity result is given as “Non-toxic”.

`CC(C)(C)NC(=O)C(=O)/C=C/c1cccnc1` yielded an inhibition with Dengue virus of 23.3%.

As to `CC(C)(C)NC(=O)C(=O)CCc1ccccc1`, the result in the data set on dengue virus type 2 [4] was inactive. The inhibition in the data set with Dengue virus is 0%.

Consider `C/C(=C\C(=O)C(=O)NC(C)(C)C)c1ccccc1`, for which the inhibition in the data set with Dengue virus amounted to 19.6%.

`CC(C)(C)NC(=O)C(=O)C1CCCCC1` showed an inhibition in the data set with Dengue virus of 21.5%.

Compound `CC(C)(C)NC(=O)C(=O)/C=C/c1ccc([N+](=O)[O-])cc1` gave an inhibition with Dengue virus of 12.7%.

`COc1ccc(/C=C/C(=O)C(=O)NC(C)(C)C)cc1OC`: the result in the data set with dengue virus type 2 [4] was Active. Besides, the inhibition in data set [1] turned out to be 22.5%; in data set [2], 31%; with Dengue virus, 36.1%.

Turning to `CNC(=O)C(=O)/C=C/c1ccccc1`, the inhibition with Dengue virus was 26.9%.

Consider `CC(C)(C)NC(=O)C(=O)c1ccccc1`, for which the inhibition in the data set with Dengue virus is 6.9%.

`COc1ccc(/C=C/C(=O)C(=O)NC(C)(C)C)c(OC)c1OC` registered an inhibition with Dengue virus of 27.8%.

For the compound `CC(C)(C)NC(=O)C(=O)/C=C/c1ccc(C#N)cc1`, the inhibition with Dengue virus was 13.5%.

Regarding `COC(=O)[C@H](CO)NC(=O)C(=O)/C=C/c1ccccc1`, the inhibition in data set [1] was determined as 12.6%; in data set [2], 27.5%; in the data set on Dengue virus, 35.1%.

For `C/C(=C\c1ccccc1)C(=O)C(=O)NC(C)(C)C`, the values for the inhibition (in data set [1]; in data set [2]; in the data set on Dengue virus) were 5.7%, 0% and 25.6%, respectively.

As for `CC(=O)OCCNC(=O)C(=O)/C=C/c1ccccc1`, the inhibition in data set [1] was determined as 16.3%; in data set [2], 29.8%; with Dengue virus, 35.8%.

In the data set on Dengue virus, `CC(C)(C)NC(=O)C(=O)/C=C/c1ccc(Br)cc1` yielded an inhibition of 15.1%.

As for `CC(C)(C)NC(=O)C(=O)/C=C/c1ccc(N)cc1`, the inhibition was 21.1% in data set [1], 39.5% in data set [2] and 40.6% in the data set with Dengue virus.

In the data set with Dengue virus, `O=C(/C=C/c1ccccc1)C(=O)NCCO` gave an inhibition of 26.1%.

With `O=C(/C=C/c1ccccc1)C(=O)NC1CCCCC1`, the inhibition with Dengue virus was 14.5%.

`CC(C)(C)NC(=O)C(=O)/C=C/c1ccccn1`: the inhibition in the data set on Dengue virus came out at 27.7%.

With `CC(C)(C)NC(=O)C(=O)/C=C/c1ccc(Cl)cc1`, the inhibition turned out to be 6.7% in data set [1], 6.3% in data set [2] and 15.9% with Dengue virus.

Regarding `CC(C)(C)NC(=O)C(=O)/C=C/c1cccc(F)c1`, the inhibition in the data set on Dengue virus was found to be 16.8%.

On to `CNC(=O)/C=C/c1ccccc1`, for which, in the data set on Dengue virus, the inhibition stood at 15.2%.

In turn, `CCC/C=C/C(=O)C(=O)NC(C)(C)C` came in with an inhibition in the data set on Dengue virus of 4.4%.

In the data set on Dengue virus, `COc1cccc(/C=C/C(=O)C(=O)NC(C)(C)C)c1` yielded an inhibition of 17.8%.

On to `Cn1cc(/C=C/C(=O)C(=O)NC(C)(C)C)c2ccccc21`, for which the inhibition in the data set with Dengue virus is 31.3%.

Consider `CC(=O)Nc1ccc(/C=C/C(=O)C(=O)NC(C)(C)C)cc1`, for which, in the data set with Dengue virus, the inhibition is 32.9%.

On to `O=C(/C=C/c1ccccc1)C(=O)NCc1ccccn1`, for which, in the data set with Dengue virus, the inhibition worked out at 29.4%.

In the case of `CC(C)(C)NC(=O)C(=O)/C=C/c1ccc(F)cc1`, the inhibition in the data set with Dengue virus was determined as 23.9%.

With `CN(C)C(=O)C(=O)/C=C/c1ccccc1`, the inhibition with Dengue virus came to 29%.

For the compound `CC(C)(C)NC(=O)C(=O)/C=C/c1ccccc1`, the inhibition in data set [1] is 19.6%; in data set [2] it was 20%; in the data set on Dengue virus, 26.3%.

Take `CC(C)(C)NC(=O)C1(/C=C/c2ccccc2)CO1` (stereo unspecified): the inhibition in data set [1] is 12.1%; in data set [2] it was 20.3%; with Dengue virus, 12.6%.

`COc1ccccc1/C=C/C(=O)C(=O)NC(C)(C)C`: in the data set on Dengue virus, the inhibition worked out at 23.3%.

The compound `CC(C)(C)NC(=O)C(=O)/C=C/c1cccs1` had an inhibition in the data set with Dengue virus of 27.6%.

In turn, `CC(C)c1ccc(/C=C/C(=O)C(=O)NC(C)(C)C)cc1` registered an inhibition with Dengue virus of 25.5%.

For `CC(C)(C)NC(=O)C(=O)C1CC1c1ccccc1` (stereo unspecified), in the data set on Dengue virus, the inhibition came to 7.4%.

Turning to `COc1ccc(/C=C/C(=O)C(=O)NC(C)(C)C)cc1`, the inhibition stood at 14.2% in data set [1], 27.3% in data set [2] and 16.7% with Dengue virus.

In the case of `O=C(/C=C/c1ccccc1)C(=O)NC1CC1`, the inhibition in data set [1] is 17.1%; in data set [2], 20%; in the data set on Dengue virus, 31.2%.

On to `CC(NC(=O)C(=O)/C=C/c1ccccc1)c1ccccc1` (stereo unspecified), for which the inhibition in data set [1] amounted to 5.1%; in data set [2], 12.2%; in the data set on Dengue virus, 0%.

Turning to `O=C(/C=C/c1ccccc1)C(=O)NCc1ccccc1`, the inhibition in the data set with Dengue virus came to 14.6%.

Compound `CC(C)NC(=O)C(=O)/C=C/c1ccccc1` had an inhibition in the data set with Dengue virus of 23.8%.

`O=C(/C=C/c1ccccc1)C(=O)NCc1ccncc1` showed an inhibition in the data set with Dengue virus of 29.9%.

On to `CC(C)(C)NC(=O)C(=O)Cc1ccccc1`, for which, in the data set with Dengue virus, the inhibition is 20.4%.

The compound `CCCCCNC(=O)C(=O)/C=C/c1ccccc1` gave an inhibition in the data set with Dengue virus of 25.9%.

These data come from ChEMBL document CHEMBL1795316, “Synthesis and biological evaluation of α-ketoamides as inhibitors of the Dengue virus protease with antiviral activity in cell-culture” (Bioorg Med Chem, 2011).
